Assay results: ChEMBL document CHEMBL3421595, “Design and Synthesis of New α-Naphthoflavones as Cytochrome P450 (CYP) 1B1 Inhibitors To Overcome Docetaxel-Resistance Associated with CYP1B1 Overexpression” (J Med Chem, 2015)

Assays:
Cytochrome P450 1B1 [1] = target: T1, Cytochrome P450 1B1 (Homo sapiens, UniProt Q16678); assay: Inhibition of human CYP1B1 assessed as reduction in 7-ethoxyresorufin O-deethylation activity by fluorescence based EROD assay
T1 sequence (Q16678 whole entry): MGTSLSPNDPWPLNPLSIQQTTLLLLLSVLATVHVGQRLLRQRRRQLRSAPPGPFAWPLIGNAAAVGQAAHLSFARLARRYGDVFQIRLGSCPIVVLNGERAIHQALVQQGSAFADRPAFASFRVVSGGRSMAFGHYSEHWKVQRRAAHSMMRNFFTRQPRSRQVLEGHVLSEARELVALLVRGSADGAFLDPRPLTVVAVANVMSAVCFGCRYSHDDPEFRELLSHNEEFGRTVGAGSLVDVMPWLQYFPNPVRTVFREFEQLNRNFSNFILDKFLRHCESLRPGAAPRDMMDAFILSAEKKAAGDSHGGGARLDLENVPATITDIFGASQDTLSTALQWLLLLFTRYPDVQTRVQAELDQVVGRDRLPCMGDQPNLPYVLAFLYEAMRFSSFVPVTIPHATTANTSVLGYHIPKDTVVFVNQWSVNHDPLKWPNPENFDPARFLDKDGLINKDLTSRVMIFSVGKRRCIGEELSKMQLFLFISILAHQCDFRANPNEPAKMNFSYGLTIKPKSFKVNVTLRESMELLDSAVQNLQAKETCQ
How it was run: (§1)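 Recombinant human CYP1B1, 1A1 and 1A2 in a standard EROD assay. NADPH regeneration system: 1.3 mM NADP+, 3.3 mM G-6-P, 0.5 U/mL G6-PD. Incubation time 35 min for CYP1B1, 15 min for 1A1 and 50 min for 1A2. IC50 by Probit analysis; selectivity taken as the ratio of IC50 values.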

Cytochrome P450 1A1 = target: T2, Cytochrome P450 1A1 (Homo sapiens, UniProt P04798); assay: Inhibition of human CYP1A1 assessed as reduction in 7-ethoxyresorufin O-deethylation activity by fluorescence based EROD assay; format: ADME
T2 sequence (P04798 whole entry): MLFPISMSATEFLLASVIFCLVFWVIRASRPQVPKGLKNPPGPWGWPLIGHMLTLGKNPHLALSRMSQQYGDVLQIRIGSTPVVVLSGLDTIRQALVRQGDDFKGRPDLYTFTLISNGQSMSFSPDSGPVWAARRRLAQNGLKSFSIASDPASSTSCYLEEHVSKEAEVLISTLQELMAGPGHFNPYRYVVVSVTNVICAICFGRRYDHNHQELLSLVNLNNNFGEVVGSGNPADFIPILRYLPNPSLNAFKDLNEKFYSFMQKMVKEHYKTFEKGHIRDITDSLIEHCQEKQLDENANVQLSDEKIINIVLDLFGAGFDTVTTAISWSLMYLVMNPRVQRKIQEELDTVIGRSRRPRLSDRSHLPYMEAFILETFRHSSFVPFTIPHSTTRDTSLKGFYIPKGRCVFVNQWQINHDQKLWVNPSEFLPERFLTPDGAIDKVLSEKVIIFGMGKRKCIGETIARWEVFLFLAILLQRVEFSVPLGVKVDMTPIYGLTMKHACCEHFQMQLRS
How it was run: as §1, with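 “assay. 7-Ethoxyresorufin fixed at 150 nM.” for “assay.”, “1A2. Resorufin fluorescence read at ex 545 / em 590 nm.” for “1A2.”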

Cytochrome P450 1A2 = target: T3, Cytochrome P450 1A2 (Homo sapiens, UniProt P05177); assay: Inhibition of human CYP1A2 assessed as reduction in 7-ethoxyresorufin O-deethylation activity by fluorescence based EROD assay; format: ADME; how it was run: as §1
T3 sequence (P05177 whole entry): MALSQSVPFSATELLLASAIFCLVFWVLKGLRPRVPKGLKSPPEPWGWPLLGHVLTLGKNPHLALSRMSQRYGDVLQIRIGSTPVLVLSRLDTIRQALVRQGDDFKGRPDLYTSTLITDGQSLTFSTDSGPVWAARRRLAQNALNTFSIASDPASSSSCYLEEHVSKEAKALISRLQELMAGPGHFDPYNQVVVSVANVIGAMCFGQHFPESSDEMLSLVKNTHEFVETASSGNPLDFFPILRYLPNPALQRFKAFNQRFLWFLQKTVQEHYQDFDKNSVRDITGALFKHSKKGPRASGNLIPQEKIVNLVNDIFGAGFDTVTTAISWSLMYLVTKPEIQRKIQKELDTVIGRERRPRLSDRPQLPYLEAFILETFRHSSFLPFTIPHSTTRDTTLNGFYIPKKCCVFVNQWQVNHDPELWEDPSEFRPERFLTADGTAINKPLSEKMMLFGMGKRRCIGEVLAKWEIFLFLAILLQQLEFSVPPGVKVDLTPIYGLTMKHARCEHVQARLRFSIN

Homo sapiens [2] = organism: Homo sapiens; assay: Selectivity index, ratio of IC50 for human CYP1A1 to IC50 for human CYP1B1
How it was run: as §1, with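 “assay. 7-Ethoxyresorufin fixed at 150 nM.” for “assay.”, “1A2. Resorufin fluorescence read at ex 545 / em 590 nm.” for “1A2.”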

Homo sapiens [3] = organism: Homo sapiens; assay: Selectivity index, ratio of IC50 for human CYP1A2 to IC50 for human CYP1B1
How it was run: as §1, with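 “assay. 7-Ethoxyresorufin fixed at 150 nM.” for “assay.”, “1A2. Resorufin fluorescence read at ex 545 / em 590 nm.” for “1A2.”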

Cytochrome P450 1B1 [4] = target: T1, Cytochrome P450 1B1; assay: Potency index, ratio of IC50 for ANF to IC50 for compound against human CYP1B1 assessed as reduction in 7-ethoxyresorufin O-deethylation activity by fluorescence based EROD assay; settings: read-out: Ratio IC50
How it was run: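 Recombinant human CYP1B1 EROD assay with 150 nM 7-ethoxyresorufin. NADPH regeneration system (1.3 mM NADP+, 3.3 mM G-6-P, 0.5 U/mL G6-PD) replaced NADPH. Incubated 35 min; resorufin fluorescence read at ex 545/em 590 nm. IC50 by Probit analysis. ANF was the positive control in the same assay, and the index divides its IC50 by the compound's IC50.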

MCF7 [5] = assay: Cytotoxicity against human MCF7 cells over-expressing CYP1B1 after 48 hrs by MTT assay; format: functional, cell-based; settings: MCF7, 48 h
How it was run: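 CYP1B1-expressing MCF-7 (MCF-7/1B1) made by exposing parental cells to 10 nM TCDD for 96 h, with daily renewal of medium containing fresh 10 nM TCDD. Standard MTT assay, 48 h exposure to docetaxel alone or combined with a CYP1B1 inhibitor (5 or 10 μM). Wells with inhibitor alone (10 μM) served as negative control. Five concentrations, four replicate wells each, three plates.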

MCF7 [6] = assay: Cytotoxicity against human MCF7 cells after 48 hrs by MTT assay; format: functional, cell-based; settings: MCF7, 48 h
How it was run: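 MCF-7 cells grown in RPMI-1640 with 10% FBS at 37 °C, 5% CO2 and subcultured every 3 days at 1:5. Standard MTT assay with a 48 h exposure to freshly prepared docetaxel. Five concentrations per plate, four replicate wells each, three replicate plates. Viability is percent surviving cells relative to control. IC50 is the average of three parallel experiments.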

MCF7 [7] = assay: Resistance index, ratio of IC50 for human MCF7 cells over-expressing CYP1B1 to IC50 for human MCF7 cells; format: functional

In the case of COc1ccc(OC)c2c1c(OC)cc1c(=O)cc(-c3ccccc3)oc12, the IC50 (Cytochrome P450 1B1 [1]) is reported as 0.2 nM, the IC50 (Cytochrome P450 1A1) is reported as 4.8 nM and the IC50 (Cytochrome P450 1A2) is reported as 16.1 nM. For the same compound, the Ratio IC50 (Homo sapiens [2]) was 24, the Ratio IC50 (Homo sapiens [3]) was 81 and the selectivity ratio (Cytochrome P450 1B1 [4]) was 6.

For CC(=O)O[C@@]12CO[C@@H]1C[C@H](O)[C@@]1(C)C(=O)[C@H](O)C3=C(C)[C@@H](OC(=O)[C@H](O)[C@@H](NC(=O)OC(C)(C)C)c4ccccc4)C[C@@](O)([C@@H](OC(=O)c4ccccc4)[C@H]21)C3(C)C.O.O.O [DOCETAXEL], the IC50 (MCF7 [5]) was 140000 nM, the IC50 (MCF7 [6]) was 27600 nM and the “Ratio IC50” value (MCF7 [7]) was 5.

COc1ccc(-c2cc(=O)c3cc(OC)c4c(OC)ccc(OC)c4c3o2)cc1 gave an IC50 (Cytochrome P450 1B1 [1]) of 1.1 nM, an IC50 (Cytochrome P450 1A1) of 12.9 nM and an IC50 (Cytochrome P450 1A2) of 16.4 nM. The Ratio IC50 (Homo sapiens [2]) was 12 and the Ratio IC50 (Homo sapiens [3]) was 15.

In the case of COc1ccc(OC)c2c1c(OC)cc1c(=O)c(OCCCCCCOC(=O)CN)c(-c3cccc(F)c3)oc12, the IC50 (Cytochrome P450 1B1 [1]) is reported as 68.8 nM, the IC50 (Cytochrome P450 1A1) is reported as 36.2 nM and the IC50 (Cytochrome P450 1A2) is reported as 120 nM. The Ratio IC50 (Homo sapiens [2]) was 0.53 and the Ratio IC50 (Homo sapiens [3]) was 1.7.

COc1ccc(OC)c2c1c(OC)cc1c(=O)c(O)c(-c3ccccc3Cl)oc12 was tested, and the IC50 (Cytochrome P450 1B1 [1]) was 1.6 nM, the IC50 (Cytochrome P450 1A1) was 32.9 nM and the IC50 (Cytochrome P450 1A2) was 49.6 nM. It also gave a Ratio IC50 (Homo sapiens [2]) of 21 and a Ratio IC50 (Homo sapiens [3]) of 31.

COc1ccccc1-c1cc(=O)c2cc(OC)c3c(OC)ccc(OC)c3c2o1 was tested, and the IC50 (Cytochrome P450 1B1 [1]) was 9 nM, the IC50 (Cytochrome P450 1A1) was 18.8 nM and the IC50 (Cytochrome P450 1A2) was 13.5 nM. It also gave a Ratio IC50 (Homo sapiens [2]) of 2.1 and a Ratio IC50 (Homo sapiens [3]) of 1.5.

In the case of COc1ccc(OC)c2c1c(OC)cc1c(=O)cc(-c3cccc(Cl)c3)oc12, the IC50 (Cytochrome P450 1B1 [1]) is reported as 0.3 nM, the IC50 (Cytochrome P450 1A1) is reported as 6.4 nM and the IC50 (Cytochrome P450 1A2) is reported as 61.1 nM. It also gave a Ratio IC50 (Homo sapiens [2]) of 21 and a Ratio IC50 (Homo sapiens [3]) of 204.

COc1ccc(OC)c2c1c(OC)cc1c(=O)cc(-c3ccc(Cl)cc3)oc12 was tested, and the IC50 (Cytochrome P450 1B1 [1]) was 0.2 nM, the IC50 (Cytochrome P450 1A1) was 1.8 nM and the IC50 (Cytochrome P450 1A2) was 27.7 nM. For the same compound, the Ratio IC50 (Homo sapiens [2]) was 9 and the Ratio IC50 (Homo sapiens [3]) was 139.

In the case of COc1ccc(OC)c2c1c(OC)cc1c(=O)c(OCCOC(=O)CN)c(-c3cccc(F)c3)oc12, the IC50 (Cytochrome P450 1B1 [1]) is reported as 19.6 nM, the IC50 (Cytochrome P450 1A1) is reported as 13.6 nM and the IC50 (Cytochrome P450 1A2) is reported as 56.2 nM. It also gave a Ratio IC50 (Homo sapiens [2]) of 0.69 and a Ratio IC50 (Homo sapiens [3]) of 2.9.

With COc1ccc(OC)c2c1c(OC)cc1c(=O)cc(-c3ccc(F)cc3)oc12 the IC50 (Cytochrome P450 1B1 [1]) was 0.3 nM, the IC50 (Cytochrome P450 1A1) was 9.8 nM and the IC50 (Cytochrome P450 1A2) was 15.4 nM. It also gave a Ratio IC50 (Homo sapiens [2]) of 33 and a Ratio IC50 (Homo sapiens [3]) of 51.
